# Calls of active or inactive are those of the source. No cut-off for these calls is given here.
# Target: T1, Mucosa-associated lymphoid tissue lymphoma translocation protein 1 (Homo sapiens) (UniProt Q9UDY8)
# T1 sequence (whole entry): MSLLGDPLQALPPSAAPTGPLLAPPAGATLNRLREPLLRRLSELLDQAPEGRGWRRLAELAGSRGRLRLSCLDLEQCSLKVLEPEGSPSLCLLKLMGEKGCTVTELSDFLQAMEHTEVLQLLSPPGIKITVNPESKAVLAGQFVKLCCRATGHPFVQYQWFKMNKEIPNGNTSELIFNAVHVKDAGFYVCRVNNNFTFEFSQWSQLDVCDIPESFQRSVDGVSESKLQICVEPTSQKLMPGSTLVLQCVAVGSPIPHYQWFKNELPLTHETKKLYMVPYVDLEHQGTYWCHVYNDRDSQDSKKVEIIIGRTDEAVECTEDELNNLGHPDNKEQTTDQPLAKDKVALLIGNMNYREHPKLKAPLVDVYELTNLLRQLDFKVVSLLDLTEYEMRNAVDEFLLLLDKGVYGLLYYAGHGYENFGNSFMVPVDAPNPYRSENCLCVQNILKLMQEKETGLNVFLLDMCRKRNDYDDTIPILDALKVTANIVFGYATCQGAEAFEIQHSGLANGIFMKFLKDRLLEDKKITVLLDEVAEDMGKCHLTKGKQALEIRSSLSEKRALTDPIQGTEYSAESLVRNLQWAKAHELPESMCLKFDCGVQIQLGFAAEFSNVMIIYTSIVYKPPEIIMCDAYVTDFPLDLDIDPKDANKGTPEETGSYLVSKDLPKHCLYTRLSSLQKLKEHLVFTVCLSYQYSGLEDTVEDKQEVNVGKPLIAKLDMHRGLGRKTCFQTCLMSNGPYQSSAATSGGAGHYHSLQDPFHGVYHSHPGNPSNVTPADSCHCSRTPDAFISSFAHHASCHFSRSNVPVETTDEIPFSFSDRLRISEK
# Assay: Inhibition of full-length human GST-tagged MALT1 isoform A (824 residues) expressed in Escherichia coli at 100 uM using Ac-LRSR-MCA as substrate after 1 hr by fluorescence assay
row,Structure (SMILES),inhibition
1,Cc1cc([C@@H]2C[C@H](O)C(=O)O2)c2c(=O)c3c(O)cccc3oc2c1,inactive
2,COc1cc2c(c(O)c1[C@H](C)O)C(=O)CC[C@@H]2O,inactive
3,CCc1c(OC)cc2c(c1O)C(=O)CC[C@@H]2O,inactive
4,COc1c(C)cc(O)c2c1[C@H](O)[C@]1(C(=O)C(CC=C(C)C)=CC[C@H]1O)C2=O,inactive
5,CCc1c(OC)cc2c(c1O)C(=O)CC[C@@]21C[C@@H](O)C(=O)O1,inactive

# The next lines start with the values.
row,inhibition,Structure (SMILES)
1,inactive,COC(=O)c1cc(O)cc2oc3cc(C)cc(O)c3c(=O)c12
2,inactive,COC(=O)c1cccc2oc3cc(C)cc(O)c3c(=O)c12
3,inactive,Cc1cc(CO)c2c(=O)c3c(O)cccc3oc2c1
4,inactive,COC(=O)c1cc(C)c(O)c2oc3cccc(O)c3c(=O)c12

# Target: T1, Mucosa-associated lymphoid tissue lymphoma translocation protein 1 (Homo sapiens)
# Assay: Inhibition of full-length human GST-tagged MALT1 isoform A (824 residues) expressed in Escherichia coli at >100 uM in presence of AMC after 1 hr by fluorescence assay
row,inhibition,Structure (SMILES)
1,Active,COC(=O)C1=CC(C)=COc2oc3cccc(O)c3c(=O)c21
2,Active,COC(=O)C1=CC=COc2oc3cc(C)cc(O)c3c(=O)c21

# Target: T2, Mucosa-associated lymphoid tissue lymphoma translocation protein 1 (Homo sapiens, UniProt Q9UDY8)
# T2 sequence (Q9UDY8 whole entry): T1 sequence (whole entry)
# Assay: Inhibition of full-length human GST-tagged MALT1 isoform A (824 residues) expressed in Escherichia coli using Ac-LRSR-MCA as substrate after 1 hr by fluorescence assay
# Summary of the method: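 Recombinant MALT1-GST, 25 nM final, in buffer of 50 mM Tris HCl pH 7.5, 0.05% CHAPS, 1 mM DTT, 0.1 mM EGTA, 0.8 M sodium citrate. Started by adding 150 μM Ac-LRSR-MCA with compound (0−250 μM). 37 °C for 1 h, quenched with equal volume 0.2% SDS, AMC fluorescence read at ex 342/em 441 nm in quadruplicate. Prequenched background subtracted, normalized to vehicle control.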
row,IC50,Structure (SMILES)
1,32.1 µM,COC(=O)C1=CC(C)=COc2oc3cccc(O)c3c(=O)c21
2,50.9 µM,COC(=O)C1=CC=COc2oc3cc(C)cc(O)c3c(=O)c21
3,0.016 µM,CC(C)[C@H](NC(=O)OCc1ccccc1)C(=O)N[C@@H](CCCNC(=N)N)C(=O)N1CCC[C@H]1C(=O)N[C@@H](CCCNC(=N)N)C(=O)CF

# Source: ChEMBL document CHEMBL4371094, “Secondary Metabolites from the Fungus Dictyosporium sp. and Their MALT1 Inhibitory Activities” (J Nat Prod, 2019)
